In ChEMBL document CHEMBL4680156, “Discovery of novel pyrido-pyrrolidine hybrid compounds as alpha-glucosidase inhibitors and alternative agent for control of type 1 diabetes” (Eur J Med Chem, 2020):
Values after ≈ are worked out from the molar mass of the structure shown. Active and inactive are the calls of the source. No cut-off for these calls is given here.

Tests used:
[1] = Clearance in mouse; type: ADME, organism-based; details: in vivo
[2] = Drug recovery in mouse plasma at 10 uM after 6 hrs by LC-MS/MS analysis; type: ADME, cell-free; details: read-out: Drug recovery
How it was run: (§1)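 Equilibrium dialysis: plasma with compound at 10 μM final on one side, 100 mM sodium phosphate pH 7.4 on the other. Equilibrated at 37 ± 1 °C for 6 h with shaking at 500 rpm. Both sides were sampled, proteins precipitated with organic solvent, and supernatants analysed by LC-MS/MS.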

[3] = biological target: Cytochrome P450 (Homo sapiens, UniProt P04798+P05177+P05181+P08684+P10632+P10635+P11509+P11712+P13584+P20813+P20815+P20853+P24462+P24903+P33260+P33261+P51589+P78329+P98187+Q02928+Q08477+Q16678+Q16696+Q5TCH4+Q6VVX0+Q7Z449+Q8TAV3+Q96SQ9+Q9HB55); assay: Stability in human liver microsomes assessed as CYP450-mediated drug degradation by measuring proportion of compound metabolised at 1 uM up to 60 mins in presence of NADPH by LC-MS/MS analysis; type: ADME; details: read-out: Drug degradation
How it was run: (§2)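 Liver microsomes (1.0 mg protein/mL) were incubated with compound at 1 μM; reactions were started with 1 mM NADPH. No-NADPH incubations (0 and 60 min) served as stability controls. Reactions were stopped at 0, 5, 15, 30 and 60 min with ice-cold acetonitrile containing internal standard, then centrifuged. Parent loss was tracked by LC-MS/MS.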

[4] = Thermodynamic solubility of compound in phosphate buffer at 1 mg/ml at pH 7.4 after 24 hrs by HPLC analysis; type: physicochemical; details: read-out: Therm_solubility
How it was run: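 1 mg compound incubated in 1 mL phosphate buffer saline (pH 7.4) for 24 h with vortexing at 500 rpm. Samples were then centrifuged and the supernatant injected into HPLC to quantify dissolved compound.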

[5] = Protein binding in rat plasma assessed as bound fraction at 10 uM after 6 hrs by LC-MS/MS analysis; type: ADME, cell-free; details: read-out: PPB (converted); how it was run: as §1
[6] = test system: Saccharomyces cerevisiae; assay: Binding affinity to Saccharomyces cerevisiae alpha-glucosidase assessed as protein with alpha-helical structure at 0.32 ug/ml by CD spectroscopic method (reference value: 5.3%); details: dose 0.32 µg/ml
How it was run: (§3)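 Compound was added at different concentrations to yeast α-glucosidase (30 U/ml). CD spectra were taken with 3 accumulations (negative bands at 209 and 222 nm). α-Helix and β-sheet content were estimated with secondary-structure estimation software.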

[7] = Drug recovery in human plasma at 10 uM after 6 hrs by LC-MS/MS analysis; type: ADME, cell-free; details: read-out: Drug recovery; how it was run: as §1
[8] = Intrinsic clearance in human liver microsomes at 1 uM up to 60 mins in presence of NADPH by LC-MS/MS analysis; type: ADME, Microsome; details: 1 h; how it was run: as §2
[9] = Permeability of compound at pH 7.4 after 4 hrs by GIT PAMPA method; type: ADME; details: read-out: permeability
How it was run: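 GIT PAMPA: compound in the donor plate at pH 7.4, with GIT-0 lipid coated on the acceptor membrane and sink buffer in the acceptor plate. Incubated 4 h; donor and acceptor aliquots were read by UV to give permeability.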

[10] = Clearance in human; type: ADME; how it was run: as §2
[11] = test system: Saccharomyces cerevisiae; assay: Binding affinity to Saccharomyces cerevisiae alpha-glucosidase assessed as decrease in fluorescence intensity at 6.25 to 25 ng/ml after 30 mins by spectrofluorometric method; details: dose 6.25-25 ng/ml
How it was run: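 Yeast α-glucosidase (1.5 U) was pretreated with compound at 6.25 and 25 ng/ml for 30 min at 37 °C. Intrinsic Trp fluorescence was excited at 295 nm and the emission (peak 330 nm) recorded at 298 K. Quenching was scored against free enzyme.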

[12] = Competitive inhibition of Saccharomyces cerevisiae alpha-glucosidase using PNPG as substrate incubated for 10 mins by Lineweaver-Burk plot analysis
How it was run: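 Yeast α-glucosidase kinetics used pNPG at 1, 2, 3, 4 and 5 mM without inhibitor or with inhibitor at 2 and 10 μM, at 37 °C. Absorbance read at 420 nm. Mode of inhibition came from Km/Vmax changes on Lineweaver–Burk double-reciprocal plots; Ki derived […].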

[13] = Clearance in rat; type: ADME; details: in vivo
[14] = test system: Saccharomyces cerevisiae; assay: Binding affinity to Saccharomyces cerevisiae alpha-glucosidase assessed as protein with beta-sheet structure at 0.32 ug/ml by CD spectroscopic method (reference value: 68%); details: dose 0.32 µg/ml; how it was run: as §3
[15] = test system: BRIN-BD11; assay: Induction of rat BRIN-BD11 cell proliferation at 1 uM after 24 hrs by MTT assay; type: functional
How it was run: (§4)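 BRIN-BD11 rat β-cells were seeded at 10^4 cells/well in RPMI and left overnight. They were exposed 24 h to compound at 100, 30, 10, 3, 1, 0.3 and 0.1 μM. MTT (5 mg/ml stock) was added for 90 min at 37 °C, formazan dissolved in DMSO, and absorbance read at 560 nm.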

[16] = Protein binding in mouse plasma assessed as bound fraction at 10 uM after 6 hrs by LC-MS/MS analysis; type: ADME, cell-free; details: read-out: PPB (converted); how it was run: as §1
[17] = Protein binding in mouse plasma assessed as unbound fraction at 10 uM after 6 hrs by LC-MS/MS analysis; type: ADME, cell-free; how it was run: as §1
[18] = Intrinsic clearance in mouse liver microsomes at 1 uM up to 60 mins in presence of NADPH by LC-MS/MS analysis; type: ADME, Microsome; details: 1 h; how it was run: as §2
[19] = Cytotoxicity against rat BRIN-BD11 cells assessed as reduction in cell viability at >=10 uM after 24 hrs by MTT assay; type: cell-based; details: brin-bd11, 24 h; how it was run: as §4
[20] = Octanol/aqueous buffer distribution coefficient, log D of compound after 1 hr by HPLC-UV analysis; type: physicochemical
How it was run: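 Compound was added to octanol and vortexed, then buffer was added. The mixture was shaken 1 h at room temperature, allowed to equilibrate 20 min and centrifuged at 4000 g for 30 min. Octanol and buffer layers were each quantified by HPLC-UV.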

[21] = Toxicity in STZ-treated diabetic Sprague-Dawley rat model assessed as decrease in body weight at 60 mg/kg, po administered once daily for 28 days; type: organism-based; details: in vivo, 672 h, time 28 day
How it was run: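 Male Sprague-Dawley rats (250–320 g, 8–10 weeks) were made diabetic with a single STZ dose (70 mg/kg ip in 0.1 mmol/L citrate buffer, pH 4.5). Random glucose above 125 mg/dl defined diabetes. Dosing was 60 mg/kg in 0.5% saline by gastric gavage once daily for 4 weeks, n=6 per group, with vehicle controls. Body weight was recorded before and after treatment; mean ± SD, 2-way ANOVA.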

[22] = test system: Saccharomyces cerevisiae; assay: Potency index, ratio of acarbose IC50 to test compound IC50 for inhibition of Saccharomyces cerevisiae alpha-glucosidase using PNPG as substrate incubated for 10 mins by spectrophotometric method
[23] = Inhibition of Saccharomyces cerevisiae alpha-glucosidase using PNPG as substrate incubated for 10 mins by spectrophotometric method
[24] = Protein binding in human plasma assessed as bound fraction at 10 uM after 6 hrs by LC-MS/MS analysis; type: ADME, cell-free; details: read-out: PPB (converted); how it was run: as §1

clearance [1]: 60.3 mL/min/kg
remaining at 6 h, 10 µM [2]: 15%
metabolised at 1 h, 1 µM [3]: 96.3%
solubility thermodynamic at 24 h [4]: 0.1 µg/mL (≈ 0.238 µM)
fraction unbound at 6 h, 10 µM [5]: 0.0156
Activity [6]: 5.2%
remaining at 6 h, 10 µM [7]: 56.7%
CLint [8]: 54.8 µL/min/mg
Papp at 4 h [9]: 15 ×10⁻⁶ cm/s
clearance [10]: 15.1 mL/min/kg
Activity [11]: Active
Ki [12]: 29.9 µM
clearance [13]: 35.2 mL/min/kg
Activity [14]: 63%
fraction unbound at 6 h, 10 µM [16]: 0.0899
fraction unbound at 6 h, 10 µM [17]: 0.0899
CLint [18]: 74.1 µL/min/mg
logD at 1 h [20]: 2.4
Ratio IC50 [22]: 4
IC50 [23]: 0.56 µM
fraction unbound at 6 h, 10 µM [24]: 0.107
SMILES: CCOC(=O)c1ccc(-n2c(/C=C3\OC(=O)c4c3cc(C)[nH]c4=O)ccc2CO)cc1
Activity [15]: Active
Activity [19]: Toxic
Activity [21]: Non-Toxic
